This note sets out measurements from ChEMBL document CHEMBL1212799 (2010).

Converted amounts (≈) assume the structure as drawn.

Experiment [1] concerns Klebsiella pneumoniae. The experiment can be described thus: Antibacterial activity against Klebsiella pneumoniae isolate 375 in vitro pharmacodynamic model. Type of experiment: functional. Summed up: (§1)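 Simulated peak 38.4 µg/ml, trough 3.04 µg/ml. CAMHB at 37°C, 10^6 CFU/ml from overnight culture, drug started at 0.5 h. Two treated models plus one growth control. Change in log10 CFU/ml over 24 h on blood agar. Detection limit 10^1 CFU/ml.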

The subject of experiment [2] is Klebsiella pneumoniae. Briefly: Antibacterial activity against Klebsiella pneumoniae isolate 361 in vitro pharmacodynamic model. Type of experiment: functional. Summed up:
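Inoculum 10^6 CFU/ml; dosing began 0.5 h after inoculation. Two treated models plus one untreated control per isolate; blood-agar counts; change in log10 CFU/ml over 24 h (detection limit 10^1); drug levels checked by HPLC.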

Experiment [3] concerns Pseudomonas aeruginosa. The experiment can be described thus: Antibacterial activity against Pseudomonas aeruginosa isolate 1038 in vitro pharmacodynamic model. Type of experiment: functional. In short, it runs like this:
as §1

The test system of experiment [4] is Pseudomonas aeruginosa. Briefly: fT>MIC in Pseudomonas aeruginosa isolate 1030 at 2 gram for every 8 hrs administered as 3 hrs infusion over 24 hrs in in vitro pharmcodynamic model. Type of experiment: functional.
Experiment [5] deals with Pseudomonas aeruginosa. Briefly: fT>MIC in Pseudomonas aeruginosa isolate 1177 at 2 gram for every 8 hrs administered as 3 hrs infusion over 24 hrs in in vitro pharmcodynamic model. Type of experiment: functional.
Experiment [6] deals with Klebsiella pneumoniae. The experiment can be described thus: fT>MIC in Klebsiella pneumoniae isolate 351 at 2 gram for every 8 hrs administered as 3 hrs infusion measured over 0-8 hrs in in vitro pharmcodynamic model. Type of experiment: functional. Summed up: (§2)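 Samples assayed by HPLC (linear 0.25–40 µg/ml). Time free drug stayed above the modal triplicate broth-microdilution MIC (CLSI) calculated for each 8-h interval.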

Experiment [7] relates to Klebsiella pneumoniae. Briefly: fT>MIC in Klebsiella pneumoniae isolate 354 at 2 gram for every 8 hrs administered as 3 hrs infusion measured over 0-8 hrs in in vitro pharmcodynamic model. Type of experiment: functional. In short, it runs like this: as §2
In experiment [8] the test system is Pseudomonas aeruginosa. The experiment can be described thus: fT>MIC in Pseudomonas aeruginosa isolate 1177 at 2 gram for every 8 hrs administered as 3 hrs infusion measured over 0-8 hrs in in vitro pharmcodynamic model. Type of experiment: functional.
The subject of experiment [9] is Klebsiella pneumoniae. The experiment can be described thus: fT>MIC in Klebsiella pneumoniae isolate 351 at 2 gram for every 8 hrs administered as 3 hrs infusion measured over 8-16 hrs in in vitro pharmcodynamic model. Type of experiment: functional. In short, it runs like this: as §2
In experiment [10] the test system is Klebsiella pneumoniae. The experiment can be described thus: fT>MIC in Klebsiella pneumoniae isolate 353 at 2 gram for every 8 hrs administered as 3 hrs infusion measured over 8-16 hrs in in vitro pharmcodynamic model. Type of experiment: functional, isoalte 353. Summed up:
as §2

Experiment [11] concerns Pseudomonas aeruginosa. The experiment can be described thus: fT>MIC in Pseudomonas aeruginosa isolate 1038 at 2 gram for every 8 hrs administered as 3 hrs infusion measured over 8-16 hrs in in vitro pharmcodynamic model. Type of experiment: functional.
Experiment [12] relates to Klebsiella pneumoniae. The experiment can be described thus: fT>MIC in Klebsiella pneumoniae isolate 351 at 2 gram for every 8 hrs administered as 3 hrs infusion measured over 16-24 hrs in in vitro pharmcodynamic model. Type of experiment: functional. In short, it runs like this: as §2
Experiment [13] relates to Klebsiella pneumoniae. Briefly: fT>MIC in Klebsiella pneumoniae isolate 360 at 2 gram for every 8 hrs administered as 3 hrs infusion measured over 16-24 hrs in in vitro pharmcodynamic model. Type of experiment: functional. In short, it runs like this: as §2
The test system of experiment [14] is Pseudomonas aeruginosa. The experiment can be described thus: fT>MIC in Pseudomonas aeruginosa isolate 1038 at 2 gram for every 8 hrs administered as 3 hrs infusion measured over 16-24 hrs in in vitro pharmcodynamic model. Type of experiment: functional.
The subject of experiment [15] is Pseudomonas aeruginosa. Briefly: fT>MIC in Pseudomonas aeruginosa isolate 988 at 2 gram for every 8 hrs administered as 3 hrs infusion measured over 16-24 hrs in in vitro pharmcodynamic model. Type of experiment: functional.
Experiment [16] concerns Pseudomonas aeruginosa. The experiment can be described thus: Antibacterial activity against Pseudomonas aeruginosa isolate 1177 assessed as reduction of bacterial count at 8 ug/ml within 6 hrs in vitro pharmacodynamic model. Type of experiment: functional.
Experiment [17] has as its system Pseudomonas aeruginosa. The experiment can be described thus: Antibacterial activity against Pseudomonas aeruginosa isolate 896 assessed as reduction of bacterial count at 16 ug/ml within 6 hrs in vitro pharmacodynamic model. Type of experiment: functional.
Experiment [18] deals with Pseudomonas aeruginosa. Briefly: Antibacterial activity against Pseudomonas aeruginosa isolate 988 assessed as reduction of bacterial count at 16 ug/ml within 6 hrs in vitro pharmacodynamic model. Type of experiment: functional.
Experiment [19] concerns Klebsiella pneumoniae. Briefly: fT>MIC in Klebsiella pneumoniae isolate 360 at 2 gram for every 8 hrs administered as 3 hrs infusion measured over 0-8 hrs in in vitro pharmcodynamic model. Type of experiment: functional. In short, it runs like this: as §2

Broadly, the MIC is the smallest concentration in the dilution series that meets the test's criterion for growth inhibition. Low readings indicate greater potency, high ones weaker potency. Consider `C[C@@H](O)[C@H]1C(=O)N2C(C(=O)O)=C(S[C@@H]3CN[C@H](C(=O)N(C)C)C3)[C@H](C)[C@H]12` [MEROPENEM], for which the MIC in the experiment on Klebsiella pneumoniae [1] turned out to be 32 mg/L (≈ 83.4 µM); in the experiment with Klebsiella pneumoniae [2] it was 64 mg/L (≈ 167 µM); in the experiment with Pseudomonas aeruginosa [3] it was 8 mg/L (≈ 20.9 µM). For the same molecule, the “fT>MIC” value is reported as 69% in the experiment with Pseudomonas aeruginosa [4]; 69% in the experiment with Pseudomonas aeruginosa [5]; 69% in the experiment on Klebsiella pneumoniae [6]; 68% in the experiment with Klebsiella pneumoniae [7]; 75% with Pseudomonas aeruginosa [8]; 62% with Klebsiella pneumoniae [9]. In addition, the “fT>MIC” value in the experiment on Klebsiella pneumoniae [10] is given as 59%; in the experiment on Pseudomonas aeruginosa [11] it was 100%; in the experiment on Klebsiella pneumoniae [12] it was 50%; in the experiment on Klebsiella pneumoniae [13] it was 0%; in the experiment with Pseudomonas aeruginosa [14], 82%; in the experiment with Pseudomonas aeruginosa [15], 38%. For the same molecule, in the experiment on Klebsiella pneumoniae [19], the “fT>MIC” value was 0%. In addition, the log10cfu entry with Pseudomonas aeruginosa [16], in the experiment with Pseudomonas aeruginosa [17] and in the experiment with Pseudomonas aeruginosa [18] was “>=3” in each case.
